Data reported in ChEMBL document CHEMBL2384939, “Synthesis of pyrazolo[1,5-a]pyrimidine linked aminobenzothiazole conjugates as potential anticancer agents” (Bioorg Med Chem Lett, 2013).
Active and inactive are the calls of the source. The calls are words filed in the database; no cut-off is given here.

Legend:
[1] = tested on: ACHN; experiment: Cytotoxicity against human ACHN cells after 48 hrs by MTT assay; type: functional, cell-based
Procedure, shortened: (§1)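 MTT assay: […] were plated in DMEM with 10% FBS and incubated for 24 h at 37 °C under CO2. Compounds diluted in culture medium were added alongside a vehicle control for 48 h. MTT (10 µl of a 5 mg/ml stock) was added for a further 4 h. The supernatant was then removed, the formazan dissolved in DMSO, and absorbance read at 540 nm. IC50 was derived.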

[2] = tested on: A549; experiment: Cytotoxicity against human A549 cells after 48 hrs by MTT assay; type: functional, cell-based; settings: A549, 48 h; procedure, shortened: as §1
[3] = tested on: DU-145; experiment: Cytotoxicity against human DU145 cells after 48 hrs by MTT assay; type: functional, cell-based; settings: DU-145, 48 h; procedure, shortened: as §1
[4] = tested on: MCF7; experiment: Cytotoxicity against human MCF7 cells after 48 hrs by MTT assay; type: functional, cell-based; settings: MCF7, 48 h; procedure, shortened: as §1
[5] = tested on: HeLa; experiment: Cytotoxicity against human HeLa cells after 48 hrs by MTT assay; type: functional, cell-based; procedure, shortened: as §1
[6] = tested on: A549; experiment: Cell cycle arrest at human A549 cells assessed as accumulation at sub G1 phase at 2 uM after 48 hrs by propidium iodide-staining-based FACS flow cytometric analysis (reference value: 1.02%); type: functional
[7] = tested on: A549; experiment: Cell cycle arrest at human A549 cells assessed as accumulation at G2/M phase at 2 uM after 48 hrs by propidium iodide-staining-based FACS flow cytometric analysis (reference value: 13.17%); type: functional
[8] = tested on: A549; experiment: Cell cycle arrest at human A549 cells assessed as accumulation at G0/G1 phase at 2 uM after 48 hrs by propidium iodide-staining-based FACS flow cytometric analysis (reference value: 81.33%); type: functional
[9] = tested on: A549; experiment: Cell cycle arrest at human A549 cells assessed as accumulation at S phase at 2 uM after 48 hrs by propidium iodide-staining-based FACS flow cytometric analysis (reference value: 4.48%); type: functional
[10] = tested on: A549; experiment: Induction of apoptosis in human A549 cells assessed as activation of caspase-3 at 2 uM after 48 hrs by ELISA relative to control; type: functional
Procedure, shortened: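 A549 lung cancer cells exposed to 1 and 2 µM compound for 48 h, with roscovitine as positive control. Pellets lysed for 15 min, and supernatant caspase-3 activity read by a commercial colorimetric kit relative to untreated control. Values are mean ± SD of two experiments run in triplicate.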

[11] = tested on: A549; experiment: Induction of apoptosis in human A549 cells assessed as DNA fragmentation at 2 uM after 48 hrs by agarose gel electrophoresis; type: functional, cell-based
Procedure, shortened: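 A549 cells (1×10^6) seeded in six-well plates for 24 h, then exposed to 2 µM compound or roscovitine for 48 h and pelleted. Lysate treated with SDS and RNase-A (2 h, 56 °C), then proteinase K (2 h, 37 °C). DNA precipitated with ammonium acetate/cold ethanol, dissolved in TE, and laddering resolved on 2% agarose gel against a 50 bp marker.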

Compound | IC50 [1] [µM] | IC50 [2] [µM] | IC50 [3] [µM] | IC50 [4] [µM] | IC50 [5] [µM] | Activity [6] [%] | Activity [7] [%] | Activity [8] [%] | Activity [9] [%] | fold change (FC) [10] | Activity [11]
Cc1cc2nc(NC(=O)c3cc(-c4ccc(F)cc4)n4nc(-c5ccccc5)cc4n3)sc2cc1C | 33 | 12.6 | 12.9 | 17 | 18.2 | – | – | – | – | – | –
COc1ccc(-c2cc(C(=O)Nc3nc4ccc(OC)cc4s3)nc3cc(-c4ccccc4)nn23)cc1 | 38.3 | 17.4 | 7.58 | 19.1 | 24.5 | – | – | – | – | – | –
COc1ccc(-c2cc(C(=O)Nc3nc4cc(C)c(C)cc4s3)nc3cc(-c4ccccc4)nn23)cc1 | 22.4 | 13.2 | 12.3 | 19.7 | 14.1 | – | – | – | – | – | –
COc1ccc2nc(NC(=O)c3cc(-c4ccc(OC)c(OC)c4)n4nc(-c5ccccc5)cc4n3)sc2c1 | 13.3 | 15.8 | 14 | 18.7 | 11 | – | – | – | – | – | –
COc1ccc(-c2cc(C(=O)Nc3nc4ccccc4s3)nc3cc(-c4ccccc4)nn23)cc1 | 1.69 | 1.54 | 2.95 | 2.23 | 4.67 | – | – | – | – | – | –
COc1cc(-c2cc(C(=O)Nc3nc4ccc(Cl)cc4s3)nc3cc(-c4ccccc4)nn23)cc(OC)c1OC | 41.7 | 18.2 | 38.9 | 30.2 | 22.4 | – | – | – | – | – | –
COc1cc(-c2cc(C(=O)Nc3nc4ccc(F)cc4s3)nc3cc(-c4ccccc4)nn23)cc(OC)c1OC | 32.4 | 22.4 | 25.7 | 27.5 | 25.1 | – | – | – | – | – | –
O=C(Nc1nc2ccc(F)cc2s1)c1cc(-c2ccc(F)cc2)n2nc(-c3ccccc3)cc2n1 | 35.5 | 14.8 | 22.9 | 22.9 | 29.5 | – | – | – | – | – | –
COc1cc(-c2cc(C(=O)Nc3nc4cc(C)c(C)cc4s3)nc3cc(-c4ccccc4)nn23)cc(OC)c1OC | 3.8 | 2.34 | 3.71 | 2.29 | 8.91 | – | – | – | – | – | –
COc1ccc2nc(NC(=O)c3cc(-c4cc(OC)c(OC)c(OC)c4)n4nc(-c5ccccc5)cc4n3)sc2c1 | 5.24 | 2.81 | 3.98 | 2.95 | 8.7 | – | – | – | – | – | –
COc1ccc(-c2cc(C(=O)Nc3nc4ccc(F)cc4s3)nc3cc(-c4ccccc4)nn23)cc1OC | 8.12 | 6.91 | 18.6 | 22.4 | 8.31 | – | – | – | – | – | –
COc1ccc(-c2cc(C(=O)Nc3nc4ccc(F)cc4s3)nc3cc(-c4ccccc4)nn23)cc1 | 39.3 | 11.7 | 31.4 | 35.5 | 41.7 | – | – | – | – | – | –
CC[C@H](CO)Nc1nc(NCc2ccccc2)c2ncn(C(C)C)c2n1 [SELICICLIB] | 2.88 | 2.18 | 1.9 | 3.98 | 1.81 | 7.3 | 40.69 | 46.75 | 5.26 | 4 | Active
COc1ccc(-c2cc(C(=O)Nc3nc4ccc(Cl)cc4s3)nc3cc(-c4ccccc4)nn23)cc1 | 7.24 | 3.09 | 5.88 | 4.89 | 5.88 | – | – | – | – | – | –
COc1ccc2nc(NC(=O)c3cc(-c4ccc(F)cc4)n4nc(-c5ccccc5)cc4n3)sc2c1 | 26.3 | 24 | 15.4 | 24.5 | 17.3 | – | – | – | – | – | –
O=C(Nc1nc2ccc(Cl)cc2s1)c1cc(-c2ccc(F)cc2)n2nc(-c3ccccc3)cc2n1 | 13.8 | 6.6 | 17.6 | 19.8 | 9.77 | – | – | – | – | – | –
COc1ccc(-c2cc(C(=O)Nc3nc4ccc(Cl)cc4s3)nc3cc(-c4ccccc4)nn23)cc1OC | 7.76 | 6.16 | 9.33 | 6.91 | 9.12 | – | – | – | – | – | –
COc1ccc(-c2cc(C(=O)Nc3nc4cc(C)c(C)cc4s3)nc3cc(-c4ccccc4)nn23)cc1OC | 8.7 | 2.95 | 6.91 | 2.51 | 6.76 | – | – | – | – | – | –
COc1ccc(-c2cc(C(=O)Nc3nc4ccccc4s3)nc3cc(-c4ccccc4)nn23)cc1OC | 7.94 | 5.49 | 19.1 | 14.7 | 8.91 | – | – | – | – | – | –
